Laboratory results published in ChEMBL document CHEMBL1153528, “Modeling of the aryl hydrocarbon receptor (AhR) ligand binding domain and its utility in virtual ligand screening to predict new AhR ligands” (J Med Chem, 2009).

Legend:
Assay type in all cases: cell-based; call rule not given here
[1] = target: T1, Aryl hydrocarbon receptor (AhR) ligand-binding domain (Mus musculus, UniProt P30561); assay: Induction of mouse AhR LBD transcriptional activity in mouse hepa1 cells transfected with AhR response element co expressed with XRE after 6 hrs by luciferase reporter gene assay relative to control; settings: read-out: FC
T1 sequence (P30561 whole entry): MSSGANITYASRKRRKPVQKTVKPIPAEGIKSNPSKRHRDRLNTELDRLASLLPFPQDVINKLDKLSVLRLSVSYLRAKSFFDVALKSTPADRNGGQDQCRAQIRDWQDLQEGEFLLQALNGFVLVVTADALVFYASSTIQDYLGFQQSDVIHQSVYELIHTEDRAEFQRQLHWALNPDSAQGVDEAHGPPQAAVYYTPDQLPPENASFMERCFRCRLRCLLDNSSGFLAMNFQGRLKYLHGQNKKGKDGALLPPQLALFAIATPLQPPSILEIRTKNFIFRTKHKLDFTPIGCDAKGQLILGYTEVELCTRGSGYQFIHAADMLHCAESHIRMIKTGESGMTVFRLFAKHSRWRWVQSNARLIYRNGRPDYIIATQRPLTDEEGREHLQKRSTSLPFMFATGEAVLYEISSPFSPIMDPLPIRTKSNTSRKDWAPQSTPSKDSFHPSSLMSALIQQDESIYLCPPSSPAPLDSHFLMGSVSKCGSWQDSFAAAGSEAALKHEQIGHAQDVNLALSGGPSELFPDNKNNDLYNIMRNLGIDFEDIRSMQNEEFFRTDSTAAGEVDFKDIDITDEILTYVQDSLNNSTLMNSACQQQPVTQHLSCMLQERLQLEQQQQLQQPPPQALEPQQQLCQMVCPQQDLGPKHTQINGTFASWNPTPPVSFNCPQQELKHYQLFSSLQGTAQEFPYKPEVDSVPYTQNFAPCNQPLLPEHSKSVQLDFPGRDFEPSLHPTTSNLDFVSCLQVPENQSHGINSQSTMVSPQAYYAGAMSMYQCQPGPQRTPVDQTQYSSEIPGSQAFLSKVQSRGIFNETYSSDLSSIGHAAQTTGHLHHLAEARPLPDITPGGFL
Summary of the method: (§1)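 Mouse Hepa1 cells carrying an AhRE/XRE-luciferase reporter, grown in DMEM/10% FBS with penicillin/streptomycin under 5% CO2. Test agents from DMSO stocks, final 20 µM, were applied for 6 h and reporter activity then measured. Fold activation was graded: ≥8 very strong, >4 strong, […].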

[2] = target: T2, Aryl hydrocarbon receptor (Mus musculus, UniProt P30561); assay: Induction of mouse AhR LBD transcriptional activity in mouse hepa1 cells transfected with AhR response element co expressed with XRE at 20 uM after 6 hrs by luciferase reporter gene assay in presence of 6-hydroxy-7-methoxyflavone; summary of the method: as §1
T2 sequence (P30561 whole entry): T1 sequence (P30561 whole entry)

[3] = target: T2, Aryl hydrocarbon receptor; assay: Effect on AhR-mediated CYP1A1 activation in mouse Hepa1c1c12 cells at 20 uM after 18 hrs by Western blot analysis; settings: in the assay text read “semi-quantitative RT-PCR analysis” for “Western blot analysis”
Summary of the method: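 Pair of Hepa1c1c7-derived lines: C12 (much reduced AhR) and C12 re-expressing WT AhR. Cells in DMEM/10% FBS with antibiotics under 5% CO2 were given 20 µM for 18 h, vehicle 0.1% DMSO, TCDD 1 nM as reference. Target genes (CYP1A1, NADPH-QO) assessed by semi-quantitative RT-PCR with GAPDH control. AhR shown by blot of 30 µg whole-cell lysate.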

[4] = target: T2, Aryl hydrocarbon receptor; assay: Induction of nuclear translocation of AhR from cytosol in mouse Hepa1 cells at 20 uM after 60 mins using DAPI staining by microscopic analysis; settings: hepa1, 1 h
Summary of the method: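 Hepa1 cells given test agents for 60 min, then fixed. They were immunostained for AhR with FITC-labelled secondary antibody and counterstained with DAPI for nuclei. AhR nuclear localization was imaged by fluorescence microscopy.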

Structure (SMILES)	fold induction at 6 h [1]	Activity [2]	Activity [3]	Activity [4]
COc1ccc2c(=O)c(-c3ccccc3)coc2c1	2.7			
Clc1cc2c(cc1Cl)Oc1cc(Cl)c(Cl)cc1O2 [2,3,7,8-TETRACHLORODIBENZO-P-DIOXIN]	21			
O=c1cc(-c2ccccc2O)oc2c(O)c(O)ccc12	2.8			
Cc1ccc2oc(-c3ccccc3)cc(=O)c2c1 [6-METHYLFLAVONE]	4.8			
Cc1ccc2oc(-c3ccccc3)c(O)c(=O)c2c1	2.5			
COc1cc(O)c2c(=O)cc(-c3ccccc3)oc2c1 [TECHTOCHRYSIN]	11.3	Not Active	Active	Active
O=C1CC(c2ccccc2)Oc2cc(O)cc(O)c21 (single isomer, unassigned) [PINOCEMBRIN]	8		Active	Active
